Assay results as given in PMC9041360 (RSC Advances, 2021).
Like-named read-outs stand apart in the source and are kept apart here.

Columns and labels:
HeLa cells [1] = conditions: read-out: IC50 cytotoxicity against HeLa cells; HeLa cells ref 40; cited from earlier work
[2] = Lipid bilayer experiments; conditions: planar DOPC/DOPE membranes, 50 mV
How it was run: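 Black lipid bilayers were painted from 3% (w/v) DOPC/DOPE 2:1 (w/w) in n-decane/butanol 9:1 across a 0.5 mm aperture. Both compartments held 10 mM Tris, 1 M KCl, pH 7.4, at 25 °C. Test compound (5 or 10 μM) was added to the cis side. Current was recorded with Ag/AgCl electrodes at 50 mV, cis positive, with traces of 120 s.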

HeLa cells [3] = assay: Membrane damage by LDH leakage; format: cell-based, human
How it was run: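 HeLa cells were seeded at 1 × 10^4 per well. At 30 min, 45 min, 1, 2, 3 and 6 h after treatment, LDH release was measured with the CytoTOX One membrane-integrity kit. Lysis solution gave maximum leakage. Fluorescence (ex 560/em 590) was expressed as percent of maximum LDH leakage.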

[4] = test system: Aspergillus fumigatus (BCC020_2845); assay: Antifungal activity, broth two-fold microdilution; format: cell-based; conditions: 30 °C, 48 h, tested 75 to 0.036 μM; NA = no activity at 75 μM
How it was run: (§1)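 Two-fold broth microdilution per CLSI M100-S20. Compounds were serially diluted from 75 to 0.036 μM in Mueller Hinton broth with 2% glucose. Inoculum from an overnight culture, about 5 × 10^5 CFU mL−1 final. Incubated aerobically at 30 °C for 48 h. Solvent control: medium with 50% DMSO in methanol. Fluconazole (32 to 0.0625 μg mL−1) served as positive control. MIC was the lowest concentration showing some growth inhibition. Triplicate.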

[5] = test system: Alternaria alternata (BCC020_0609); assay: Antifungal activity, broth two-fold microdilution; format: cell-based; conditions: 30 °C, 48 h, tested 75 to 0.036 μM; NA = no activity at 75 μM
How it was run: as §1

HeLa cells [6] = assay: Cytotoxicity testing using MTT, dose–response; format: cell-based, human
How it was run: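 HeLa cells grown in RPMI 1640 with 10% FBS, 2 mM L-glutamine and 1% antibiotics at 37 °C, 5% CO2. Seeded at 10 × 10^3 cells per well and left to adhere overnight. The whole medium was replaced with test compound in medium for 48 h. MTT (4 mg mL−1 in PBS) was added for 4 h, then cells were centrifuged and formazan dissolved in DMSO. Absorbance at 590/640 nm. Viability given as percent of untreated control.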

[7] = test system: Saccharomyces cerevisiae P23; assay: Membrane permeabilization assay; format: cell-based; conditions: S. cerevisiae, 5 and 10 μM
How it was run: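 S. cerevisiae P23 was grown aerobically in YEPG at 30 °C to mid-log phase (OD450 about 0.5). Cells were harvested, washed and resuspended to OD450 about 0.2 in 0.15 M citrate–phosphate buffer, pH 6.0, with 0.5% glucose and 10 μM propidium iodide. Test compound was added at 1, 5 or 10 μM final. PI uptake was followed as fluorescence (ex 515/em 620) at 25 °C. Controls: 10 μM melittin (positive) and buffer (baseline). Two sets of experiments, with no background subtraction.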

HeLa cells [8] = assay: Recovery experiments; format: cell-based, human; conditions: 5 and 10 μM, exposure 1–8 h, then 48 h recovery, MTT
HeLa cells [9] = assay: Cellular morphology by light microscopy; format: cell-based, human; conditions: 48 h of exposure, concentrations from 2.5 to 20 μM
How it was run: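 HeLa cells in RPMI were seeded at 5 × 10^3 cells per well on poly-D-lysine-coated glass-bottom imaging plates. Next day they were treated with 20, 5 or […] μM test compound. Live-cell imaging used an inverted microscope with an incubation chamber supplied with 5% CO2 and a 100× oil objective. Images were taken after 48 h of treatment.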

Row | Substance | IC50 (HeLa cells [1]) | pore-forming activity / membrane permeabilization (in words) ([2]; 5 μM) | typical transmembrane electrical current ([2]; 10 μM) | LDH leakage (in words) (HeLa cells [3]; early time points up to 2 h) | LDH accumulated in the medium, % of positive control (HeLa cells [3]; only after 3 h) | MIC A. fumigatus [4] | MIC A. alternata [5] | reduction of cell viability / inhibition (HeLa cells [6]; MTT, 48 h, at higher concentrations (5–20 μM)) | IC50 (HeLa cells [6]; read-out: IC50 against HeLa cells (MTT assay), 48 h treatment) | membrane permeabilization, PI entry into yeast cells (in words) [7] | cell viability after compound washout and recovery (in words) (HeLa cells [8]) | cellular morphology (in words) (HeLa cells [9])
1 | Iturin A | 1730 nM | – | – | – | – | – | – | – | – | – | – | –
2 | minutissamide A [Compound 1] | – | almost completely inactive | about 10 pA | No LDH leakage | up to 30% | 37.5 µM | 75 µM | 70% | 2800 nM | No membrane disruption was detectable | easily tolerated by the cells for the first two hours | cell shrinkage and membrane rupture
